The text below walks through data of ChEMBL document CHEMBL4184121, “Semisynthesis, cytotoxicity, antimalarial evaluation and structure-activity relationship of two series of triterpene derivatives” (Bioorg Med Chem Lett, 2018).

For series [1], the system named is Plasmodium falciparum. Briefly: Antiplasmodial activity against chloroquine-resistant Plasmodium falciparum W2 infected in human erythrocytes. The series is classed as functional, organism-based. An outline of the steps:
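P. falciparum W2 grown in fresh human O+ erythrocytes at 2% hematocrit in complete medium, 37 °C. Compounds tested over a 100–3.12 µM dilution series. IC50 estimated from the dose-response curve relative to drug-free control wells (100% parasite viability). Artemisinin run in parallel as control. Triplicates, at least three independent cultures (n = 3).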

Series [2] in a line: Cytotoxicity against African green monkey Vero cells after 72 hrs by MTT assay. Type of series: cell-based. As to conditions: chlorocebus sabaeus. The method, boiled down: (§1)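 VERO (ATCC CCL-81) and HepG2 (ATCC HB-8065) cells were exposed for 24, 48 or 72 h to an […] dilution series from 400 to 1.56 μM. CC50 was taken from the concentration–response curve. Triplicates, with at least three independent cultures (n = 3).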

Series [3] in a line: Cytotoxicity against human HepG2 cells after 72 hrs by MTT assay. Type of series: cell-based. An outline of the steps:
as §1

Series [4] is described as follows: Selectivity index, ratio of CC50 for human HepG2 cells to IC50 for chloroquine-resistant Plasmodium falciparum W2. As to conditions: read-out: Ratio CC50/IC50. The series is classed as toxicity. An outline of the steps:
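SI = HepG2 CC50 / W2 IC50. CC50 came from HepG2 growth inhibition over a 400–1.56 µM dilution series, read at 24, 48 and 72 h. IC50 came from the W2 erythrocyte assay (100–3.12 µM range). Triplicates, at least three independent cultures.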

For series [5], the system named is Plasmodium falciparum. Briefly: Antiplasmodial activity against Plasmodium falciparum assessed as combination index in presence of artemisinin. The series is classed as functional. The method, boiled down: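 Chloroquine-resistant P. falciparum W2 was grown in fresh human O+ erythrocytes at 2% hematocrit in complete medium at 37 °C. Artemisinin was co-tested with the triterpene using the one-point Chou–Talalay method, at a minimum of one combination ratio. CI is the sum of the two FICs: ≤1 synergy, 1–2 additivity, >2 antagonism. Triplicates, n = 3 independent cultures.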

The test system of series [6] is Plasmodium falciparum. Briefly: Antiplasmodial activity against Plasmodium falciparum assessed as potentiation of artemisinin-induced antimalarial activity by measuring dose reduction index relative to artemisinin alone. Type of series: functional.

For the molecule `CC(=O)O[C@H]1CC[C@]2(C)[C@H]3CC=C4[C@@H]5[C@@H](C)[C@H](C)CC[C@]5(C(=O)n5ccnc5)CC[C@@]4(C)[C@]3(C)CC[C@H]2C1(C)C`, in the series with Plasmodium falciparum [1], half-maximal inhibition (IC50) required 50.6 µM. Moreover, the CC50 at 72 h in series [2] and in series [3] was greater than 400 µM each time. Moreover, the selectivity ratio in series [4] was greater than 7.9.

For `C[C@H]1[C@H](C)CC[C@]2(C(=O)n3ccnc3)CC[C@]3(C)C(=CC[C@@H]4[C@@]5(C)CCC(=O)C(C)(C)[C@@H]5CC[C@]43C)[C@H]12`, the IC50 with Plasmodium falciparum [1] was 9.07 µM. Besides, the CC50 at 72 h in series [2] and in series [3] was greater than 400 µM each time. Moreover, the selectivity ratio in series [4] is greater than 44.1.

`C[C@H]1[C@H](C)CC[C@]2(C(=O)O)CC[C@]3(C)C(=CC[C@@H]4[C@@]5(C)CC[C@H](O)C(C)(C)[C@@H]5CC[C@]43C)[C@H]12` [URSOLIC ACID] registered an IC50 with Plasmodium falciparum [1] of 50.6 µM. The CC50 at 72 h in series [2] was 99.9 µM; in series [3], 114 µM. The selectivity ratio in series [4] was 2.24.

With `CCCC(=O)O[C@H]1CC[C@]2(C)[C@H]3CC=C4[C@@H]5[C@@H](C)[C@H](C)CC[C@]5(C(=O)O)CC[C@@]4(C)[C@]3(C)CC[C@H]2C1(C)C`, the midpoint of inhibition with Plasmodium falciparum [1], the IC50, lay at 13.3 µM. Further, the CC50 at 72 h in series [2] and in series [3] was greater than 400 µM each time. Besides, the selectivity ratio in series [4] was greater than 30. For the same molecule, the CI in the series on Plasmodium falciparum [5] turned out to be 1.05. The Activity_index in the series on Plasmodium falciparum [6] was 7.

The molecule `COC(=O)[C@]12CC[C@@H](C)[C@H](C)[C@H]1C1=CC[C@@H]3[C@@]4(C)CCC(=O)C(C)(C)[C@@H]4CC[C@@]3(C)[C@]1(C)CC2` had a 50% inhibitory concentration (IC50) with Plasmodium falciparum [1] greater than 100 µM. Further, the CC50 at 72 h in series [2] and in series [3] was greater than 400 µM in each case.

`COC(=O)[C@]12CC[C@@H](C)[C@H](C)[C@H]1C1=CC[C@@H]3[C@@]4(C)CC[C@H](OC(=O)C(C)C)C(C)(C)[C@@H]4CC[C@@]3(C)[C@]1(C)CC2` gave an IC50 in the series with Plasmodium falciparum [1] greater than 100 µM. The CC50 at 72 h in series [2] and in series [3] was greater than 400 µM in each case.

In the case of `C[C@H]1[C@H](C)CC[C@]2(C(=O)O)CC[C@]3(C)C(=CC[C@@H]4[C@@]5(C)CCC(=O)C(C)(C)[C@@H]5CC[C@]43C)[C@H]12` [URSONIC ACID], the IC50 with Plasmodium falciparum [1] came to 24.3 µM. Also, the CC50 at 72 h in series [2] and in series [3] was greater than 400 µM throughout. The selectivity ratio in series [4] is greater than 16.5.

Take `C=C(C)[C@@H]1CC[C@]2(C(=O)n3ccnc3)CC[C@]3(C)[C@H](CC[C@@H]4[C@@]5(C)CC[C@H](OC(C)=O)C(C)(C)[C@@H]5CC[C@]43C)[C@@H]12`: the IC50 in the series with Plasmodium falciparum [1] worked out at 8.9 µM. The CC50 at 72 h in series [2] and in series [3] was greater than 400 µM in each case. Also, the selectivity ratio in series [4] is greater than 44.9.

In the series on Plasmodium falciparum [1], `COC(=O)[C@]12CC[C@@H](C)[C@H](C)[C@H]1C1=CC[C@@H]3[C@@]4(C)CC[C@H](OC(C)=O)C(C)(C)[C@@H]4CC[C@@]3(C)[C@]1(C)CC2` returned an IC50 greater than 100 µM. In addition, the CC50 at 72 h in series [2] and in series [3] was greater than 400 µM throughout.

As to `CC(=O)O[C@H]1CC[C@]2(C)[C@H]3CC=C4[C@@H]5[C@@H](C)[C@H](C)CC[C@]5(C(=O)O)CC[C@@]4(C)[C@]3(C)CC[C@H]2C1(C)C` [O-ACETYLURSOLIC ACID], in the series with Plasmodium falciparum [1], half-maximal inhibition (IC50) required 9.08 µM. Moreover, the CC50 at 72 h in series [2] and in series [3] was greater than 400 µM in each case. In addition, the selectivity ratio in series [4] was greater than 44.

Take `C=C(C)[C@@H]1CC[C@]2(C(=O)n3ccnc3)CC[C@]3(C)[C@H](CC[C@@H]4[C@@]5(C)CC[C@H](OC(=O)CCC)C(C)(C)[C@@H]5CC[C@]43C)[C@@H]12`: inhibition in the series with Plasmodium falciparum [1] was half-maximal at 57.6 µM (IC50). Also, the CC50 at 72 h in series [2] and in series [3] was greater than 400 µM throughout. The selectivity ratio in series [4] was greater than 6.94.

In turn, `C=C(C)[C@@H]1CC[C@]2(C(=O)OC)CC[C@]3(C)[C@H](CC[C@@H]4[C@@]5(C)CC[C@H](OC(C)=O)C(C)(C)[C@@H]5CC[C@]43C)[C@@H]12` returned an IC50 in the series with Plasmodium falciparum [1] greater than 100 µM. In addition, the CC50 at 72 h in series [2] and in series [3] was greater than 400 µM throughout.

In the series with Plasmodium falciparum [1], `C=C(C)[C@@H]1CC[C@]2(C(=O)O)CC[C@]3(C)[C@H](CC[C@@H]4[C@@]5(C)CC[C@H](OC(C)=O)C(C)(C)[C@@H]5CC[C@]43C)[C@@H]12` showed an IC50 of 65.5 µM. Further, the CC50 at 72 h in series [2] and in series [3] was greater than 400 µM in each case. The selectivity ratio in series [4] is greater than 6.11.

Regarding `C=C(C)[C@@H]1CC[C@]2(C(=O)O)CC[C@]3(C)[C@H](CC[C@@H]4[C@@]5(C)CC[C@H](O)C(C)(C)[C@@H]5CC[C@]43C)[C@@H]12` [BETULINIC ACID], in the series on Plasmodium falciparum [1], 12.8 µM corresponded to half-maximal inhibition (IC50). Further, the CC50 at 72 h in series [2] and in series [3] was greater than 400 µM each time. Moreover, the selectivity ratio in series [4] was greater than 31.4.

On to `CC(C)C(=O)O[C@H]1CC[C@]2(C)[C@H]3CC=C4[C@@H]5[C@@H](C)[C@H](C)CC[C@]5(C(=O)O)CC[C@@]4(C)[C@]3(C)CC[C@H]2C1(C)C`, for which, in the series on Plasmodium falciparum [1], the IC50 was greater than 100 µM. For the same molecule, the CC50 at 72 h in series [2] and in series [3] was greater than 400 µM throughout.

In the series on Plasmodium falciparum [1], `C=C(C)[C@@H]1CC[C@]2(C(=O)n3ccnc3)CC[C@]3(C)[C@H](CC[C@@H]4[C@@]5(C)CC[C@H](OC(=O)C(C)C)C(C)(C)[C@@H]5CC[C@]43C)[C@@H]12` showed a concentration for half-maximal inhibition (IC50) of 29.6 µM. Also, the CC50 at 72 h in series [2] and in series [3] was greater than 400 µM each time. In addition, the selectivity ratio in series [4] was greater than 13.5.

As to `CCCC(=O)O[C@H]1CC[C@]2(C)[C@H]3CC=C4[C@@H]5[C@@H](C)[C@H](C)CC[C@]5(C(=O)OC)CC[C@@]4(C)[C@]3(C)CC[C@H]2C1(C)C`, in the series with Plasmodium falciparum [1], the IC50 is greater than 100 µM. Moreover, the CC50 at 72 h in series [2] and in series [3] was greater than 400 µM each time.

In the series with Plasmodium falciparum [1], `C=C(C)[C@@H]1CC[C@]2(C(=O)OC)CC[C@]3(C)[C@H](CC[C@@H]4[C@@]5(C)CC[C@H](OC(=O)C(C)C)C(C)(C)[C@@H]5CC[C@]43C)[C@@H]12` registered an IC50 greater than 100 µM. For the same molecule, the CC50 at 72 h in series [2] and in series [3] was greater than 400 µM in each case.

`C=C(C)[C@@H]1CC[C@]2(C(=O)OC)CC[C@]3(C)[C@H](CC[C@@H]4[C@@]5(C)CC[C@H](OC(=O)CCC)C(C)(C)[C@@H]5CC[C@]43C)[C@@H]12` returned an IC50 with Plasmodium falciparum [1] greater than 100 µM. The CC50 at 72 h in series [2] and in series [3] was greater than 400 µM each time.

Consider `C[C@@H]1CC[C@H]2[C@@H](C)C(=O)O[C@@H]3O[C@@]4(C)CC[C@@H]1[C@]32OO4` [ARTEMISININ], for which the midpoint of inhibition in the series with Plasmodium falciparum [1], the IC50, lay at 0.0163 µM.

Molecule `C=C(C)[C@@H]1CC[C@]2(C(=O)OC)CC[C@]3(C)[C@H](CC[C@@H]4[C@@]5(C)CCC(=O)C(C)(C)[C@@H]5CC[C@]43C)[C@@H]12` [METHYL BETULONATE] came in with an IC50 in the series with Plasmodium falciparum [1] greater than 100 µM. For the same molecule, the CC50 at 72 h in series [2] and in series [3] was greater than 400 µM each time.

In the series on Plasmodium falciparum [1], `CCCC(=O)O[C@H]1CC[C@]2(C)[C@H]3CC=C4[C@@H]5[C@@H](C)[C@H](C)CC[C@]5(C(=O)n5ccnc5)CC[C@@]4(C)[C@]3(C)CC[C@H]2C1(C)C` gave an IC50 of 10.4 µM. Further, the CC50 at 72 h in series [2] and in series [3] was greater than 400 µM each time. In addition, the selectivity ratio in series [4] was greater than 38.5.

In the series on Plasmodium falciparum [1], `C=C(C)[C@@H]1CC[C@]2(C(=O)n3ccnc3)CC[C@]3(C)[C@H](CC[C@@H]4[C@@]5(C)CCC(=O)C(C)(C)[C@@H]5CC[C@]43C)[C@@H]12` gave an IC50 of 5.2 µM. The CC50 at 72 h in series [2] and in series [3] was greater than 400 µM throughout. Further, the selectivity ratio in series [4] was greater than 76.8.

As for `C=C(C)[C@@H]1CC[C@]2(C(=O)O)CC[C@]3(C)[C@H](CC[C@@H]4[C@@]5(C)CCC(=O)C(C)(C)[C@@H]5CC[C@]43C)[C@@H]12` [BETUNOLIC ACID], the IC50 in the series with Plasmodium falciparum [1] is 7.87 µM. Moreover, the CC50 at 72 h in series [2] is greater than 400 µM; in series [3], 150 µM. Further, the selectivity ratio in series [4] stood at 19.1.

In the case of `C=C(C)[C@@H]1CC[C@]2(C(=O)O)CC[C@]3(C)[C@H](CC[C@@H]4[C@@]5(C)CC[C@H](OC(=O)C(C)C)C(C)(C)[C@@H]5CC[C@]43C)[C@@H]12`, the IC50 in the series on Plasmodium falciparum [1] was found to be 12.1 µM. Further, the CC50 at 72 h in series [2] and in series [3] was greater than 400 µM throughout. The selectivity ratio in series [4] is greater than 33.

`CC(C)C(=O)O[C@H]1CC[C@]2(C)[C@H]3CC=C4[C@@H]5[C@@H](C)[C@H](C)CC[C@]5(C(=O)n5ccnc5)CC[C@@]4(C)[C@]3(C)CC[C@H]2C1(C)C` displayed an IC50 with Plasmodium falciparum [1] of 13.6 µM. The CC50 at 72 h in series [2] and in series [3] was greater than 400 µM in each case. Also, the selectivity ratio in series [4] was greater than 29.4.
